Assay: Sirolimus whole blood pharmacokinetics
Type: in vivo, human
Conditions: for AUC(0-inf) / Cmax / half-life / AUC / Tmax: human, whole blood, oral; for AUC: AUC [SD]; for Tmax: Tmax [SD]
Method in brief: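 Advanced-cancer patients received oral sirolimus once weekly as 1 mg tablets. Week 1 was sirolimus alone. From week 2, ketoconazole was added: 200 mg bid on day 1, then 200 mg daily for 3 days. Whole blood was sampled predose and at 0.25, 0.5, 1, 2, 4, 8, 24 and 48 h in weeks 1–2, and predose in week 3. Analysis was noncompartmental. Cohort doses were re-estimated toward the target AUC assuming dose–AUC linearity.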

[1] = 30 mg, sirolimus alone study, 4 hours apart (total 60 mg), N=5, mean
[2] = 30 mg, sirolimus alone study, 24 hours apart (total 60 mg), N=3, mean
[3] = 45 mg, sirolimus alone study, 24 hours apart (total 90 mg), N=2, mean

CO[C@H]1C[C@@H]2CC[C@@H](C)[C@@](O)(O2)C(=O)C(=O)N2CCCC[C@H]2C(=O)O[C@H]([C@H](C)C[C@@H]2CC[C@@H](O)[C@H](OC)C2)CC(=O)[C@H](C)/C=C(\C)[C@@H](O)[C@@H](OC)C(=O)[C@H](C)C[C@H](C)/C=C/C=C/C=C/1C [Sirolimus]
AUC(0-inf) (1 mg, sirolimus 1 mg, with ketoconazole, n=6): 935 ng·h/mL
AUC(0-inf) (1 mg, sirolimus 1 mg, without ketoconazole, n=6): 186 ng·h/mL
Cmax (1 mg, Cmax, sirolimus 1 mg, with ketoconazole, n=6): 25.4 ng/mL
Cmax (1 mg, Cmax, sirolimus 1 mg, without ketoconazole, n=6): 5.4 ng/mL
half-life (1 mg, T1/2, sirolimus 1 mg, without ketoconazole, n=6): 82 h
AUC(0-inf) (2 mg, sirolimus 2 mg, with ketoconazole, n=6): 1350 ng·h/mL
AUC(0-inf) (2 mg, sirolimus 2 mg, without ketoconazole, n=6): 271 ng·h/mL
AUC(0-inf) (3 mg, sirolimus 3 mg, with ketoconazole, n=6): 2450 ng·h/mL
AUC(0-inf) (3 mg, sirolimus 3 mg, without ketoconazole, n=6): 400 ng·h/mL
Cmax (3 mg, Cmax, sirolimus 3 mg, with ketoconazole, n=6): 49.2 ng/mL
half-life (3 mg, T1/2, sirolimus 3 mg, with ketoconazole, n=6): 84 h
half-life (3 mg, T1/2, sirolimus 3 mg, without ketoconazole, n=6): 35 h
AUC(0-inf) (4 mg, sirolimus 4 mg, with ketoconazole, n=6): 2900 ng·h/mL
AUC(0-inf) (4 mg, sirolimus 4 mg, without ketoconazole, n=6): 456 ng·h/mL
Cmax (4 mg, Cmax, sirolimus 4 mg, with ketoconazole, n=6): 66.8 ng/mL
Cmax (4 mg, Cmax, sirolimus 4 mg, without ketoconazole, n=6): 21.3 ng/mL
half-life (4 mg, T1/2, sirolimus 4 mg, without ketoconazole, n=6): 36 h
AUC(0-inf) (5 mg, sirolimus 5 mg, with ketoconazole, n=6): 3140 ng·h/mL
AUC(0-inf) (5 mg, sirolimus 5 mg, without ketoconazole, n=6): 676 ng·h/mL
Cmax (5 mg, Cmax, sirolimus 5 mg, with ketoconazole, n=6): 71.2 ng/mL
Cmax (5 mg, Cmax, sirolimus 5 mg, without ketoconazole, n=6): 25.8 ng/mL
half-life (5 mg, T1/2, sirolimus 5 mg, with ketoconazole, n=6): 57 h
half-life (5 mg, T1/2, sirolimus 5 mg, without ketoconazole, n=6): 35 h
AUC(0-inf) (6 mg, sirolimus 6 mg, with ketoconazole, n=3): 2620 ng·h/mL
AUC(0-inf) (6 mg, sirolimus 6 mg, without ketoconazole, n=3): 510 ng·h/mL
Cmax (6 mg, Cmax, sirolimus 6 mg, with ketoconazole, n=3): 74.6 ng/mL
Cmax (6 mg, Cmax, sirolimus 6 mg, without ketoconazole, n=3): 15 ng/mL
half-life (6 mg, T1/2, sirolimus 6 mg, without ketoconazole, n=3): 78 h
AUC(0-inf) (8 mg, sirolimus 8 mg, with ketoconazole, n=1): 1620 ng·h/mL
AUC(0-inf) (8 mg, sirolimus 8 mg, without ketoconazole, n=1): 420 ng·h/mL
Cmax (8 mg, Cmax, sirolimus 8 mg, with ketoconazole, n=1): 85.2 ng/mL
Cmax (8 mg, Cmax, sirolimus 8 mg, without ketoconazole, n=1): 25.2 ng/mL
half-life (8 mg, T1/2, sirolimus 8 mg, with ketoconazole, n=1): 34 h
half-life (8 mg, T1/2, sirolimus 8 mg, without ketoconazole, n=1): 18 h
AUC(0-inf) (16 mg, sirolimus 16 mg, with ketoconazole, n=2): 5010 ng·h/mL
Cmax (16 mg, Cmax, sirolimus 16 mg, with ketoconazole, n=2): 123 ng/mL
half-life (16 mg, T1/2, sirolimus 16 mg, with ketoconazole, n=2): 32 h
AUC [1]: 2050 ng·h/mL
AUC [2]: 3680 ng·h/mL
Cmax (30 mg, Cmax [SD], sirolimus alone study, 4 hours apart (total 60 mg), N=5, mean): 32.9 ng/mL
Cmax (30 mg, Cmax [SD], sirolimus alone study, 24 hours apart (total 60 mg), N=3, mean): 83.9 ng/mL
Tmax [1]: 2.2 h
Tmax [2]: 2.3 h
AUC [3]: 3360 ng·h/mL
Cmax (45 mg, Cmax [SD], sirolimus alone study, 24 hours apart (total 90 mg), N=2, mean): 42.8 ng/mL
Tmax [3]: 2.1 h
CL/F (sirolimus 1 mg, with ketoconazole, n=6): 1.2 L/h
CL/F (sirolimus 1 mg, without ketoconazole, n=6): 10.3 L/h
CL/F (sirolimus 2 mg, with ketoconazole, n=6): 1.8 L/h
CL/F (sirolimus 2 mg, without ketoconazole, n=6): 9.5 L/h
CL/F (sirolimus 3 mg, with ketoconazole, n=6): 1.6 L/h
CL/F (sirolimus 3 mg, without ketoconazole, n=6): 8.0 L/h
CL/F (sirolimus 4 mg, with ketoconazole, n=6): 2.1 L/h
CL/F (sirolimus 4 mg, without ketoconazole, n=6): 10.0 L/h
CL/F (sirolimus 5 mg, with ketoconazole, n=6): 2.8 L/h
CL/F (sirolimus 5 mg, without ketoconazole, n=6): 9.0 L/h
CL/F (sirolimus 6 mg, with ketoconazole, n=3): 2.6 L/h
CL/F (sirolimus 6 mg, without ketoconazole, n=3): 15.6 L/h
CL/F (sirolimus 8 mg, with ketoconazole, n=1): 4.9 L/h
CL/F (sirolimus 8 mg, without ketoconazole, n=1): 19.1 L/h
CL/F (sirolimus 15 mg, with grapefruit juice, n=5): 5.9 L/h
CL/F (sirolimus 15 mg, without grapefruit juice, n=5): 20.5 L/h
CL/F (sirolimus 16 mg, with ketoconazole, n=2): 3.2 L/h
CL/F (sirolimus 16 mg, without ketoconazole, n=2): 11.2 L/h
CL/F (sirolimus 20 mg, with grapefruit juice, n=5): 11.5 L/h
CL/F (sirolimus 20 mg, without grapefruit juice, n=5): 36.9 L/h
CL/F (sirolimus 25 mg, with grapefruit juice, n=4): 9.2 L/h
CL/F (sirolimus 25 mg, without grapefruit juice, n=4): 32.6 L/h
CL/F (sirolimus 30 mg, with grapefruit juice, n=5): 12.6 L/h
CL/F (sirolimus 30 mg, without grapefruit juice, n=5): 18.7 L/h
CL/F (sirolimus 35 mg, with grapefruit juice, n=8): 12.8 L/h
CL/F (sirolimus 35 mg, without grapefruit juice, n=8): 29.4 L/h
CL/F [SD] (sirolimus alone study, 30 mg, 4 hours apart (total 60 mg), N=5, mean): 19.786 [15.2] l/h
CL/F [SD] (sirolimus alone study, 30 mg, 24 hours apart (total 60 mg), N=3, mean): 17.087 [2.90] l/h
CL/F [SD] (sirolimus alone study, 45 mg, 24 hours apart (total 90 mg), N=2, mean): 26.842 [1.1] l/h
CL/F [SD] (sirolimus alone study, dose cohort 10 mg, N=6, mean): 16.922 [6.08] l/h
CL/F [SD] (sirolimus alone study, dose cohort 20 mg, N=7, mean): 18.736 [11.0] l/h
CL/F [SD] (sirolimus alone study, dose cohort 30 mg, N=6, mean): 16.148 [10.4] l/h
CL/F [SD] (sirolimus alone study, dose cohort 60 mg, N=8, mean): 19.588 [13.6] l/h
Sirolimus dose at which target AUC of 3810 ng-hr/ml was achieved/observed (sirolimus plus grapefruit juice study): 25 mg
Sirolimus dose at which target AUC of 3810 ng-hr/ml was achieved (sirolimus plus ketoconazole study): 16 mg
